Measured values published in ChEMBL document CHEMBL1154978, “Sesquiterpenes from Maytenus jelskii as potential cancer chemopreventive agents” (J Nat Prod, 2010).
Activity calls are given as the source filed them. The rule behind the calls is not given here.

How the values were obtained:
Mus musculus [1] = assay: Inhibition of DMBA-induced/TPA-promoted carcinogenesis in ICR mouse assessed as reduction of papilloma-bearing mice at 85 nmol administered 1 hr before TPA treatment measured after 15 weeks
Mus musculus [2] = assay: Inhibition of DMBA-induced/TPA-promoted carcinogenesis in ICR mouse assessed as reduction of papilloma-bearing mice at 85 nmol administered 1 hr before TPA treatment measured after 20 weeks
Mus musculus [3] = assay: Inhibition of DMBA-induced/TPA-promoted carcinogenesis in ICR mouse assessed as reduction in number of skin papillomas per mouse at 85 nmol administered 1 hr before TPA treatment measured after 20 weeks; format: functional, organism-based
In short: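 Female SPF ICR mice, 6 weeks old, 15 per group, with shaved backs. Initiation was a single topical dose of DMBA (100 µg, 390 nmol) in 0.1 mL acetone. From one week later, TPA (1 µg, 1.7 nmol) in acetone was applied twice weekly. Compound (85 nmol in 0.1 mL acetone) was applied topically 1 h before each TPA dose. Papillomas per mouse were recorded weekly for 20 weeks.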

Raji [4] = assay: Inhibition of TPA-induced EBV early antigen activation in human Raji cells at 500 molar ratio after 48 hrs relative to TPA by indirect immunofluorescence technique; format: cell-based; design: scale not given: the % may be the effect or the level left; conditions: human gammaherpesvirus 4
Mus musculus [5] = assay: Inhibition of DMBA-induced/TPA-promoted carcinogenesis in ICR mouse assessed as reduction of papilloma-bearing mice at 85 nmol administered 1 hr before TPA treatment measured after 10 weeks
Raji [6] = assay: Cytotoxicity against human Raji cells carrying EBV genome by trypan blue staining method; format: cell-based; design: concentration or dose not given beside the values
In short: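 Raji cells grown in RPMI-1640 with 10% FBS and exposed for 48 h at 37 °C to n-butyric acid (4 mmol), TPA (32 pmol) and test compound in DMSO. Viability of treated cells was read by Trypan Blue staining.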

Raji [7] = assay: Inhibition of TPA-induced EBV early antigen activation in human Raji cells at 1000 molar ratio after 48 hrs relative to TPA by indirect immunofluorescence technique; format: cell-based; design: scale not given: the % may be the effect or the level left; conditions: human gammaherpesvirus 4
Raji [8] = assay: Inhibition of TPA-induced EBV early antigen activation in human Raji cells at 10 molar ratio after 48 hrs relative to TPA by indirect immunofluorescence technique; format: cell-based; design: scale not given: the % may be the effect or the level left; conditions: human gammaherpesvirus 4
Raji [9] = assay: Inhibition of TPA-induced EBV early antigen activation in human Raji cells at 100 molar ratio after 48 hrs relative to TPA by indirect immunofluorescence technique; format: cell-based; design: scale not given: the % may be the effect or the level left; conditions: human gammaherpesvirus 4

SMILES | Papilloma-bearing mice % (Mus musculus [1]) [%] | Papilloma-bearing mice % (Mus musculus [2]) [%] | Activity (Mus musculus [3]) | Activity (Raji [4]) [%] | Papilloma-bearing mice % (Mus musculus [5]) [%] | Activity (Raji [6]) [%] | Activity (Raji [7]) [%] | Activity (Raji [8]) [%] | Activity (Raji [9]) [%]
CC(=O)O[C@H]1[C@H](OC(=O)c2ccccc2)[C@@]2(C)[C@@H](OC(=O)c3ccccc3)C[C@@H]3[C@@H](OC(C)=O)[C@]2(OC3(C)C)[C@@](C)(O)[C@H]1O [2BETA,3BETA,4BETA,TRIHYDROXYCELARBICO] | 53.3 | 90 | Active | 33.2 | 20 | 60 | 0 | 98.6 | 77.5
CC(=O)O[C@H]1[C@H](OC(=O)c2ccccc2)[C@@]2(C)[C@@H](OC(=O)/C=C/c3ccccc3)C[C@@H]3[C@@H](O)[C@]2(OC3(C)C)[C@@](C)(O)[C@H]1O |  |  |  | 35.2 |  | 60 | 5.3 | 100 | 85.2
CC(=O)O[C@H]1[C@H](OC(=O)c2ccccc2)[C@@]2(C)[C@@H](OC(=O)c3ccccc3)C[C@@H]3[C@@H](OC(C)=O)[C@]2(OC3(C)C)[C@@](C)(O)[C@H]1OC(=O)c1cccnc1 |  |  |  | 36.6 |  | 60 | 7.5 | 100 | 87.6
CC(=O)O[C@H]1[C@H](OC(=O)c2ccccc2)[C@@]2(C)[C@@H](OC(=O)c3ccccc3)C[C@@H]3[C@@H](OC(=O)c4ccccc4)[C@]2(OC3(C)C)[C@@](C)(O)[C@H]1O |  |  |  | 54.2 |  | 60 | 13.7 | 100 | 87.1
CC(=O)O[C@H]1[C@H](OC(=O)c2ccccc2)[C@@]2(C)[C@@H](OC(=O)/C=C/c3ccccc3)C[C@@H]3[C@@H](OC(C)=O)[C@]2(OC3(C)C)[C@@](C)(O)[C@H]1O |  |  |  | 50.1 |  | 60 | 9.3 | 100 | 84.3
CC1=C(/C=C/C(C)=C/C=C/C(C)=C/C=C/C=C(C)/C=C/C=C(C)/C=C/C2=C(C)CCCC2(C)C)C(C)(C)CCC1 [BETA CAROTENE] |  |  |  | 33.3 |  | 70 | 8.6 | 100 | 
CC(=O)O[C@H]1[C@H](OC(=O)c2ccccc2)[C@@]2(C)[C@@H](OC(=O)/C=C/c3ccccc3)C[C@@H]3[C@@H](O)[C@]2(OC3(C)C)[C@@](C)(O)[C@H]1OC(C)=O |  |  |  | 51.3 |  | 60 | 10.1 | 100 | 85.2
CC(=O)O[C@H]1[C@H](OC(=O)c2ccccc2)[C@@]2(C)[C@@H](OC(=O)/C=C/c3ccccc3)C[C@@H]3[C@@H](OC(C)=O)[C@]2(OC3(C)C)[C@@](C)(O)[C@H]1OC(C)=O |  |  |  | 39.6 |  | 60 | 8.9 | 100 | 87.4
CC(=O)O[C@H]1[C@H](OC(=O)c2ccccc2)[C@@]2(C)[C@@H](OC(=O)/C=C/c3ccccc3)C[C@@H]3C[C@]2(OC3(C)C)[C@@](C)(O)[C@H]1O |  |  |  | 52 |  | 60 | 10.9 | 100 | 86.2
CC(=O)O[C@H]1[C@H](OC(=O)c2ccccc2)[C@@]2(C)[C@@H](OC(=O)/C=C/c3ccccc3)C[C@@H]3C[C@]2(OC3(C)C)[C@@](C)(O)[C@H]1OC(C)=O |  |  |  | 53.2 |  | 60 | 11.8 | 100 | 86.3
